Assays:
[1] = system: SCC-9 (human oral squamous cell carcinoma); assay: Alamar blue cytotoxicity assay, SCC-9; assay type: cell-based
[2] = Time-dependent 31P{1H} NMR stability in DMSO solution; assay type: physicochemical
[3] = system: HL-60 (human promyelocytic leukemia); assay: Alamar blue cytotoxicity assay, HL-60; assay type: cell-based
[4] = system: HL-60 cells; assay: Morphological analysis; assay type: cell-based, human; settings: 24 and 48 h, DOX 2 µM, OXA 2.5 µM
Outline: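 HL-60 cells were treated for 24 and 48 h, then stained with May-Grunwald-Giemsa and examined by light microscopy. In parallel, forward and side light scatter were quantified by flow cytometry, recording 10^4 events per sample with debris excluded. Vehicle was the negative control, with doxorubicin and oxaliplatin as positive controls.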

[5] = system: PBMC (human peripheral blood mononuclear cells); assay: Alamar blue cytotoxicity assay, PBMC; assay type: cell-based; settings: read-out: IC50 in µM; PBMC non-cancer cells, alamar blue, 72 h
[6] = system: ROS in HL-60 cells; assay: Intracellular reactive oxygen species levels; assay type: cell-based, human; settings: HL-60, DCFH-DA, 1 h
Outline: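 Intracellular ROS in HL-60 cells was measured with 2′,7′-dichlorofluorescin diacetate after 1 and 3 h exposure to test compound. Fluorescence was read by flow cytometry, recording 10^4 events per sample with cellular debris omitted. Vehicle served as negative control; results are mean ± S.E.M., compared by ANOVA and Student–Newman–Keuls test.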

[7] = system: HepG2 (human hepatocellular carcinoma); assay: Alamar blue cytotoxicity assay, HepG2; assay type: cell-based
[8] = system: calf thymus DNA (ctDNA); assay: DNA intercalation assay; assay type: binding; settings: cell-free, 15 µg/mL ctDNA, 1.5 µM ethidium bromide; complex 5, 10 and 20 µM; doxorubicin 10 µM
Outline: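 Ethidium bromide displacement from calf thymus DNA in saline: 15 µg/mL ctDNA, 1.5 µM ethidium bromide, test compound at 5, 10 and 20 µM. Vehicle (0.1% DMSO) was the negative control and doxorubicin (10 µM) the positive control. Fluorescence was read at excitation 320 nm and emission 600 nm. Lower fluorescence was taken as intercalation.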

[9] = system: K-562 (human chronic myelogenous leukemia); assay: Alamar blue cytotoxicity assay, K-562; assay type: cell-based
[10] = system: HL-60 cells; assay type: cell-based, human; settings: HL-60, 24 and 48 h, p < 0.05; DOX 2 µM, OXA 2.5 µM
[11] = system: HCT116 (human colon carcinoma); assay: Alamar blue cytotoxicity assay, HCT116; assay type: cell-based
[12] = system: HL-60 cells; assay: Internucleosomal DNA fragmentation and cell cycle distribution; assay type: cell-based, human
Outline: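 After 24 or 48 h treatment, HL-60 cells were permeabilized and stained with propidium iodide, and DNA content was measured by flow cytometry. 10^4 events were recorded per sample with debris excluded. Sub-G0/G1 was taken as internucleosomal DNA fragmentation, alongside G0/G1, S and G2/M fractions. Doxorubicin and oxaliplatin were positive controls; ANOVA with Student–Newman–Keuls test.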

[13] = system: HL-60 cells; assay: Mitochondrial transmembrane potential; assay type: cell-based, human; settings: HL-60, rhodamine 123, 24 h, p < 0.05; DOX 2 µM, OXA 2.5 µM
Outline: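 HL-60 cells were grown in RPMI-1640 with 10% FBS, 2 mM L-glutamine and 50 µg/mL gentamycin at 37 °C, 5% CO2. After treatment, cells were loaded with rhodamine 123 (5 µg/mL) for 15 min at 37 °C in the dark and washed in saline.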

[14] = system: MCF-7 (human breast carcinoma); assay: Alamar blue cytotoxicity assay, MCF-7; assay type: cell-based
[15] = system: B16-F10 (mouse melanoma); assay: Alamar blue cytotoxicity assay, B16-F10; assay type: cell-based
[16] = system: HSC-3 (human oral squamous cell carcinoma); assay: Alamar blue cytotoxicity assay, HSC-3; assay type: cell-based
[17] = HL-60, 1 µM, 24 h of incubation
[18] = HL-60, 1 µM, 48 h of incubation
[19] = HL-60, 2 µM, 24 h of incubation
[20] = HL-60, 2 µM, 48 h of incubation
[21] = HL-60, 4 µM, 24 h of incubation
[22] = HL-60, 4 µM, 48 h of incubation

Substance: cis-[PtCl(PIP-OH)(PPh3)2]PF6 [CPP]
- more potent than PIP-OH ([1]; SCC-9, ratio of IC50): 3.8 fold
- more potent than piplartine ([1]; SCC-9, ratio of IC50): 2.7 fold
- IC50 ([1]; read-out: IC50 in µM, SCC-9, alamar blue, 72 h): 6.2 µM
- stability in solution (31P{1H} NMR) ([2]; after 1 h of incubation): significant dissociation of PIP-OH ligand from the metal complex
- stability in solution (31P{1H} NMR) ([2]; after 48 h): most the PIP-OH was dissociated from the metal complex
- more potent than PIP-OH ([3]; HL-60, ratio of IC50): 4.5 fold
- more potent than piplartine ([3]; HL-60, ratio of IC50): 7.4 fold
- IC50 ([3]; read-out: IC50 in µM, HL-60, alamar blue, 72 h): 1.9 µM
- cell morphology ([4]; HL-60, May-Grunwald-Giemsa): reduction in the cell volume, chromatin condensation and fragmentation of the nuclei
- forward light scatter (FSC) ([4]; HL-60, flow cytometry): decrease in FSC
- side scatter (SCC) ([4]; HL-60, flow cytometry): transient increase in SCC
- IC50 [5]: 10.3 µM
- ROS levels [6]: caused increasing in the ROS levels
- more potent than piplartine ([7]; HepG2, ratio of IC50): 1.4 fold
- IC50 ([7]; read-out: IC50 in µM, HepG2, alamar blue, 72 h): 4.4 µM
- ethidium bromide fluorescence (displacement from ctDNA) [8]: did not reduce the ethidium bromide fluorescence
- more potent than PIP-OH ([9]; K-562, ratio of IC50): 21.1 fold
- more potent than piplartine ([9]; K-562, ratio of IC50): 16.9 fold
- IC50 ([9]; read-out: IC50 in µM, K-562, alamar blue, 72 h): 1.1 µM
- apoptotic cells (annexin V-FITC/PI) [10]: increasing in apoptotic cells with more pronounced effect after 48 h
- more potent than PIP-OH ([11]; HCT116, ratio of IC50): 2.4 fold
- more potent than piplartine ([11]; HCT116, ratio of IC50): 1.1 fold
- IC50 ([11]; read-out: IC50 in µM, HCT116, alamar blue, 72 h): 4.8 µM
- DNA content (%) G0/G1 [12, 17]: 32.0 ± 5.4 %
- DNA content (%) G2/M [12, 17]: 13.2 ± 2.9%
- DNA content (%) S [12, 17]: 10.5 ± 1.8%
- DNA content (%) Sub-G0/G1 [12, 17]: 25.0 ± 1.6 %
- DNA content (%) G0/G1 [12, 18]: 49.7 ± 2.2%
- DNA content (%) G2/M [12, 18]: 14.5 ± 0.9%
- DNA content (%) S [12, 18]: 12.3 ± 1.6%
- DNA content (%) Sub-G0/G1 [12, 18]: 19.8 ± 1.4 %
- DNA content (%) G0/G1 [12, 19]: 34.3 ± 2.9 %
- DNA content (%) G2/M [12, 19]: 15.0 ± 2.5%
- DNA content (%) S [12, 19]: 10.3 ± 1.1%
- DNA content (%) Sub-G0/G1 [12, 19]: 29.2 ± 0.9 %
- DNA content (%) G0/G1 [12, 20]: 48.5 ± 3.1%
- DNA content (%) G2/M [12, 20]: 14.1 ± 1.5%
- DNA content (%) S [12, 20]: 14.3 ± 0.8%
- DNA content (%) Sub-G0/G1 [12, 20]: 25.8 ± 3.8 %
- DNA content (%) G0/G1 [12, 21]: 26.7 ± 4.6 %
- DNA content (%) G2/M [12, 21]: 15.3 ± 2.6%
- DNA content (%) S [12, 21]: 10.1 ± 1.4%
- DNA content (%) Sub-G0/G1 [12, 21]: 26.2 ± 4.1 %
- DNA content (%) G0/G1 [12, 22]: 41.9 ± 8.6%
- DNA content (%) G2/M [12, 22]: 12.8 ± 2.8%
- DNA content (%) S [12, 22]: 8.0 ± 2.0 %
- DNA content (%) Sub-G0/G1 [12, 22]: 27.3 ± 7.0 %
- mitochondrial transmembrane potential [13]: induced loss of the mitochondrial transmembrane potential
- more potent than PIP-OH ([14]; MCF-7, ratio of IC50): 3.6 fold
- more potent than piplartine ([14]; MCF-7, ratio of IC50): 1.5 fold
- IC50 ([14]; read-out: IC50 in µM, MCF-7, alamar blue, 72 h): 6.8 µM
- more potent than PIP-OH ([15]; B16-F10, ratio of IC50): 56.9 fold
- more potent than piplartine ([15]; B16-F10, ratio of IC50): 9.6 fold
- IC50 ([15]; read-out: IC50 in µM, B16-F10, alamar blue, 72 h): 1.1 µM
- more potent than PIP-OH ([16]; HSC-3, ratio of IC50): 1.7 fold
- more potent than piplartine ([16]; HSC-3, ratio of IC50): 14.1 fold
- IC50 ([16]; read-out: IC50 in µM, HSC-3, alamar blue, 72 h): 1 µM

— article PMC6198128 (Redox Biology, 2018)
